Assay results taken from ChEMBL document CHEMBL3091303, “1,3-Dialkyl-substituted tetrahydropyrimido[1,2-f]purine-2,4-diones as multiple target drugs for the potential treatment of neurodegenerative diseases” (Bioorg Med Chem, 2013).
pIC50, pKi: −log10 of the molar value.

Tests used:
Adenosine receptor A2a [1] = target: T1, Adenosine receptor A2a (Homo sapiens, UniProt P29274); assay: Binding affinity to human adenosine A2A receptor
Adenosine receptor A2a [2] = target: T1, Adenosine receptor A2a; assay: Displacement of [3H]MSX-2 from human adenosine A2A receptor expressed in CHO cells; assay type: cell-based
Procedure, shortened: (§1)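 Radioligand binding to human receptors recombinantly expressed in Chinese hamster ovary (CHO) cells. Results are Ki, or % inhibition of radioligand binding at the indicated concentration.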

Adenosine receptor A2a [3] = target: Adenosine receptor A2a (Rattus norvegicus, UniProt P30543); assay: Displacement of [3H]MSX-2 from adenosine A2A receptor in rat brain striatum; assay type: tissue-based
Adenosine receptor A1 [4] = target: T2, Adenosine receptor A1 (Homo sapiens, UniProt P30542); assay: Displacement of [3H]CCPA from human adenosine A1 receptor expressed in CHO cells; assay type: cell-based; procedure, shortened: as §1
T2 sequence (P30542 whole entry): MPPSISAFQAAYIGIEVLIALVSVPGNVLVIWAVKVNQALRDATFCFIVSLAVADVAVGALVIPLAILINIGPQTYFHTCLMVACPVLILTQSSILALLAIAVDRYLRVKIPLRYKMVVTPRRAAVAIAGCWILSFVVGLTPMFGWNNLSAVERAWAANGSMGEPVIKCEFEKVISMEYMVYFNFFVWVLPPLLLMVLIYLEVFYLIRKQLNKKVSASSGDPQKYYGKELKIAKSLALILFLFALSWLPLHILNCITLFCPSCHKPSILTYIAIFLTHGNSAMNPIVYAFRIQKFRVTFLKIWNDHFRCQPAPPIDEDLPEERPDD

[5] = target: T3, Adenosine receptor A2b (Homo sapiens) (UniProt P29275); assay: Displacement of [3H]PSB-603 from human adenosine A2B receptor relative to control; design: concentration or dose not given beside the values; details: concentration not given here
T3 sequence (whole entry): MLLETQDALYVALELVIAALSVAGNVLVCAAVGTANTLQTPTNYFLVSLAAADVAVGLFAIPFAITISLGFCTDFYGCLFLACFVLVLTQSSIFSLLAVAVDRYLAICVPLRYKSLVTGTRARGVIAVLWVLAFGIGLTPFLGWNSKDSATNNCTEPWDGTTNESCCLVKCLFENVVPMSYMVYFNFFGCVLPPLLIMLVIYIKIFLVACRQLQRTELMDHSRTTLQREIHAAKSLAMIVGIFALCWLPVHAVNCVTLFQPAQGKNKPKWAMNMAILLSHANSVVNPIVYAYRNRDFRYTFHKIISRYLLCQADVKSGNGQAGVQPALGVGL

[6] = target: T4, Amine oxidase [flavin-containing] B (Homo sapiens, UniProt P27338); assay: Inhibition of human MAO-B
T4 sequence (P27338 whole entry): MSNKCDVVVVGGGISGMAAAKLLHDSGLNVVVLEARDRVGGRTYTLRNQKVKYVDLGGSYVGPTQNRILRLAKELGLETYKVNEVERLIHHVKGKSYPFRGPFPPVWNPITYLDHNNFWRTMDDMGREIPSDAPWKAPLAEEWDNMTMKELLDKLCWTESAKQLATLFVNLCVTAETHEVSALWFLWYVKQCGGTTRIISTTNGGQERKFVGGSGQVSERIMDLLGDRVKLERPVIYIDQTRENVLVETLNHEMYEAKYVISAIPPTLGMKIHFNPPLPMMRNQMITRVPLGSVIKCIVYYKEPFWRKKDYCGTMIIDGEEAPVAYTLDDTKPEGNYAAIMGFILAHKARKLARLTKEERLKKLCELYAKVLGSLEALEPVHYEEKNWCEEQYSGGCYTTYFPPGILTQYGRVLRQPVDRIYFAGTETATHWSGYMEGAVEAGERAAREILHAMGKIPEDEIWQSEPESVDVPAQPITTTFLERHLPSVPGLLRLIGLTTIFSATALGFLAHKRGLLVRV

[7] = target: T5, MAO-A (amine oxidase [flavin-containing] A) (Homo sapiens, UniProt P21397); assay: Inhibition of human MAO-A at 10 uM relative to control
T5 sequence (P21397 whole entry): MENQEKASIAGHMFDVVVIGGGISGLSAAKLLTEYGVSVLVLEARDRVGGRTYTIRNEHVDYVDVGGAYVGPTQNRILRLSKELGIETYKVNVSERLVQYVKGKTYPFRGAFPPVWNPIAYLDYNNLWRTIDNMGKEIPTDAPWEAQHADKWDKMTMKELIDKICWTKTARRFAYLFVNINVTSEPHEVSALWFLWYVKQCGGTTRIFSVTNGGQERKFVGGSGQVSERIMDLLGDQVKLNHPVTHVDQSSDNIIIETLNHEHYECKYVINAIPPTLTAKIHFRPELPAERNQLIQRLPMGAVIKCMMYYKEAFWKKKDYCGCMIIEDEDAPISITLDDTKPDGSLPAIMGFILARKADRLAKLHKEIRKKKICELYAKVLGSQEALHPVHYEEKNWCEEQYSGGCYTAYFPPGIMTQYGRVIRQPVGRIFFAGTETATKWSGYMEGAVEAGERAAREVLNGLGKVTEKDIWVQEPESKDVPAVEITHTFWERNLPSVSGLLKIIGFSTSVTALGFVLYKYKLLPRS
Procedure, shortened: (§2)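 Human MAO-A and MAO-B inhibition, screened first at a test concentration of 10 µM.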

Adenosine receptor A1 [8] = target: T6, Adenosine receptor A1 (Rattus norvegicus, UniProt P25099); assay: Displacement of [3H]CCPA from adenosine A1 receptor in rat brain cortex; assay type: tissue-based
T6 sequence (P25099 whole entry): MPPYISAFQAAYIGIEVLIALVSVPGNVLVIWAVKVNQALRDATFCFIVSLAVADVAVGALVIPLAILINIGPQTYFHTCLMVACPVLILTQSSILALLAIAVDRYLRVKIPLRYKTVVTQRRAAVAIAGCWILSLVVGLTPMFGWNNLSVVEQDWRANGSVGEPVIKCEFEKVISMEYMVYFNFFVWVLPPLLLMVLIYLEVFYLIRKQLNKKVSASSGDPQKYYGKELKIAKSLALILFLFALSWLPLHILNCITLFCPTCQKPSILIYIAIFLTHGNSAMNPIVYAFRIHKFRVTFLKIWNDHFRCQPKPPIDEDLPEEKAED
Procedure, shortened: (§3)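 Radioligand binding to rat A1 receptors in rat brain cortical membrane preparations. Values are given as Ki, or as % inhibition of radioligand binding at the indicated concentration.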

Adenosine receptor A3 = target: T7, Adenosine receptor A3 (Homo sapiens, UniProt P0DMS8); assay: Displacement of [3H]PSB-11 from human adenosine A3 receptor expressed in CHO cells; assay type: cell-based
T7 sequence (P0DMS8 whole entry): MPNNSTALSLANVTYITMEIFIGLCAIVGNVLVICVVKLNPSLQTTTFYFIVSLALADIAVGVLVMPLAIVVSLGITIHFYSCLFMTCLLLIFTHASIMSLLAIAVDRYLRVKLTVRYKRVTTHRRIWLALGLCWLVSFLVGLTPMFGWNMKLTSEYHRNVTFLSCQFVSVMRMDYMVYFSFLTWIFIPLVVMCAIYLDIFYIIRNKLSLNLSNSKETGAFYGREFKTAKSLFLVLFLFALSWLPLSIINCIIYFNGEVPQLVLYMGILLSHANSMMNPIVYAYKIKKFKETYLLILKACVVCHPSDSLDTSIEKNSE

[9] = target: T8, Adenosine receptor A1 (Homo sapiens) (UniProt P30542); assay: Displacement of [3H]CCPA from human adenosine A1 receptor expressed in CHO cells relative to control; assay type: cell-based; details: concentration not given here; procedure, shortened: as §1
T8 sequence (whole entry): T2 sequence (P30542 whole entry)

Adenosine receptor A2b = target: T9, Adenosine receptor A2b (Homo sapiens, UniProt P29275); assay: Displacement of [3H]PSB-603 from human adenosine A2B receptor
T9 sequence (P29275 whole entry): T3 sequence (whole entry)

[10] = target: T10, Amine oxidase [flavin-containing] A (Homo sapiens, UniProt P21397); assay: Inhibition of human MAO-A; procedure, shortened: as §2
T10 sequence (P21397 whole entry): T5 sequence (P21397 whole entry)

[11] = target: T11, Adenosine receptor A3 (Homo sapiens) (UniProt P0DMS8); assay: Displacement of [3H]PSB-11 from human adenosine A3 receptor expressed in CHO cells relative to control; assay type: cell-based; design: concentration or dose not given beside the values; details: concentration not given here
T11 sequence (whole entry): T7 sequence (P0DMS8 whole entry)

[12] = Ratio of Ki for human adenosine A1 receptor to Ki for adenosine A1 receptor in rat brain cortex; assay type: tissue-based
[13] = target: T12, MAO-B (amine oxidase [flavin-containing] B) (Homo sapiens, UniProt P27338); assay: Inhibition of human MAO-B at 10 uM relative to control; procedure, shortened: as §2
T12 sequence (P27338 whole entry): T4 sequence (P27338 whole entry)

[14] = system: Adenosine receptor A1/A2A (Homo sapiens); assay: Selectivity ratio of Ki for human adenosine A1 receptor to Ki for human adenosine A2A receptor
Rattus norvegicus = species on record: Rattus norvegicus; assay: Selectivity ratio of Ki for adenosine A2A receptor in rat brain striatum to Ki for adenosine A1 receptor in rat brain cortex; assay type: tissue-based
[15] = target: T13, Adenosine receptor A1 (Rattus norvegicus) (UniProt P25099); assay: Displacement of [3H]CCPA from adenosine A1 receptor in rat brain cortex relative to control; assay type: tissue-based; design: concentration or dose not given beside the values; details: concentration not given here; procedure, shortened: as §3
T13 sequence (whole entry): T6 sequence (P25099 whole entry)

[16] = target: Adenosine receptor A2a (Rattus norvegicus) (UniProt P30543); assay: Displacement of [3H]MSX-2 from adenosine A2A receptor in rat brain striatum relative to control; assay type: tissue-based; design: concentration or dose not given beside the values; details: concentration not given here
Procedure, shortened: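 Radioligand binding to rat A2A receptors in rat brain striatal membrane preparations, reported as % inhibition of radioligand binding at the indicated concentration.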

Sequence of Adenosine receptor A2a (Rattus norvegicus, UniProt P30543) (P30543 whole entry): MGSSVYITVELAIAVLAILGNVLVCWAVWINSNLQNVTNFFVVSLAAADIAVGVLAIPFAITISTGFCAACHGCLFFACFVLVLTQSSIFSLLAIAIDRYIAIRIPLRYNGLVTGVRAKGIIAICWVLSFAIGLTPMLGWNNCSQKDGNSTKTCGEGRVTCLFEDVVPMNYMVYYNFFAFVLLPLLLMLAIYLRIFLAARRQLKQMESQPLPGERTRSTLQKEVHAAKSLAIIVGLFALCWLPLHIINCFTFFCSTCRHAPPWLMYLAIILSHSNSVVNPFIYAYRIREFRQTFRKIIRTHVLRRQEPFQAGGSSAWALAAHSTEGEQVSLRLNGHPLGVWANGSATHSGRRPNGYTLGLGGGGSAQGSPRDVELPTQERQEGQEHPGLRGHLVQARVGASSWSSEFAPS
T1 sequence (P29274 whole entry): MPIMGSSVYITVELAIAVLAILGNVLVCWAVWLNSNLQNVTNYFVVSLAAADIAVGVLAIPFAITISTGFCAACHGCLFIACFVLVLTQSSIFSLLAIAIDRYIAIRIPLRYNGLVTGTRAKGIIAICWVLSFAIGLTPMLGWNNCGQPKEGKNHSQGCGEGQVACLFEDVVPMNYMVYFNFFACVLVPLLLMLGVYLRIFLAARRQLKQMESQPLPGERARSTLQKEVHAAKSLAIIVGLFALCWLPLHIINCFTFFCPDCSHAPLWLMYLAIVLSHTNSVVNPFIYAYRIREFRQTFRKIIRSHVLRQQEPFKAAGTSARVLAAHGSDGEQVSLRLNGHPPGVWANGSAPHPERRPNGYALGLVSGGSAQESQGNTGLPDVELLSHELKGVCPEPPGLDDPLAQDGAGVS
Sequence of Adenosine receptor A2a (Rattus norvegicus) (P30543 whole entry): as the sequence (P30543 whole entry) above

C#CCn1c(=O)c2c(nc(/C=C/c3cccc(OC)c3)n2C)n(CCCO)c1=O
pKi (Adenosine receptor A2a [1]): 8.27 | pKi (Adenosine receptor A2a [2]): 8.27

Cn1c(=O)c2c(nc3n2CCCN3Cc2cccc(Cl)c2)n(C)c1=O
pKi (Adenosine receptor A2a [3]): 6.10 | pKi (Adenosine receptor A1 [4]): < 5.00 | inhibition [5]: 10% | pIC50 [6]: 6.46 | inhibition at 10 µM [7]: 2% | pKi (Adenosine receptor A1 [8]): 6.36 | pKi (Adenosine receptor A3): 4.82 | inhibition [9]: 21% | pKi (Adenosine receptor A2b): < 6.00 | pKi (Adenosine receptor A2a [2]): 5.69 | pIC50 [10]: < 5.00

C#CCn1c(=O)c2c(nc3n2CCCN3c2cccc(OC)c2)n(C)c1=O
inhibition [11]: 20% | pKi (Adenosine receptor A2a [3]): 5.52 | Ratio Ki [12]: > 10 | pKi (Adenosine receptor A1 [4]): 5.02 | inhibition [5]: 8% | pIC50 [6]: < 5.00 | inhibition at 10 µM [13]: 36% | pKi (Adenosine receptor A1 [8]): 6.33 | pKi (Adenosine receptor A3): < 6.00 | pKi (Adenosine receptor A2b): < 6.00

C#CCn1c(=O)c2c(nc3n2CCCN3c2cccc(Br)c2)n(C)c1=O
inhibition [11]: 34% | pKi (Adenosine receptor A2a [3]): 6.03 | pKi (Adenosine receptor A1 [4]): < 5.00 | Ratio Ki [14]: > 35 | pIC50 [6]: 5.00 | inhibition at 10 µM [13]: 46% | pKi (Adenosine receptor A1 [8]): 6.50 | pKi (Adenosine receptor A3): < 5.00 | inhibition [9]: 21% | pKi (Adenosine receptor A2b): 5.41 | pKi (Adenosine receptor A2a [2]): 6.55 | Ratio Ki (Rattus norvegicus): 3

C#CCn1c(=O)c2c(nc3n2CCCN3CCc2ccccc2)n(C)c1=O
inhibition [11]: 10% | pKi (Adenosine receptor A2a [3]): 6.08 | Ratio Ki [12]: 18 | pKi (Adenosine receptor A1 [4]): 4.94 | inhibition [5]: 3% | pIC50 [6]: < 5.00 | inhibition at 10 µM [13]: 2% | pKi (Adenosine receptor A1 [8]): 6.20 | pKi (Adenosine receptor A3): < 6.00 | pKi (Adenosine receptor A2b): < 6.00 | pKi (Adenosine receptor A2a [2]): 5.92

Cn1c(=O)c2c(nc3n2CCCN3Cc2ccc(Cl)cc2)n(C)c1=O
inhibition [15]: 27% | inhibition [11]: 36% | pKi (Adenosine receptor A2a [3]): 5.14 | pKi (Adenosine receptor A1 [4]): < 5.00 | inhibition [5]: 1% | pIC50 [6]: 6.66 | inhibition at 10 µM [7]: 14% | pKi (Adenosine receptor A1 [8]): < 4.60 | pKi (Adenosine receptor A3): < 5.00 | inhibition [9]: 29% | pKi (Adenosine receptor A2b): < 6.00 | pIC50 [10]: < 5.00

Cn1c(=O)c2c(nc3n2CCCN3c2ccc(Cl)cc2)n(C)c1=O
inhibition [15]: 47% | inhibition [11]: 15% | pKi (Adenosine receptor A2a [3]): 5.92 | pKi (Adenosine receptor A1 [4]): 5.00 | inhibition [5]: 10% | pIC50 [6]: 5.00 | inhibition at 10 µM [13]: 6% | inhibition at 10 µM [7]: 6% | pKi (Adenosine receptor A1 [8]): ≤ 4.60 | pKi (Adenosine receptor A3): < 5.00 | inhibition [9]: 30% | pKi (Adenosine receptor A2b): < 6.00 | pIC50 [10]: < 5.00

Cn1c(=O)c2c(nc3n2CCCN3CC(=O)N2CCN(c3ccc(Cl)cc3)CC2)n(C)c1=O
inhibition [15]: 0% | inhibition [11]: 24% | pKi (Adenosine receptor A2a [3]): < 5.00 | inhibition [5]: -7% | inhibition [16]: 39% | pIC50 [6]: 5.66 | inhibition at 10 µM [13]: 60% | inhibition at 10 µM [7]: 13% | pKi (Adenosine receptor A1 [8]): < 5.82 | pKi (Adenosine receptor A3): < 6.00 | pKi (Adenosine receptor A2b): < 6.00 | pIC50 [10]: < 5.00
